Results reported in ChEMBL document CHEMBL4229530, “5-Adamantan thiadiazole-based thiazolidinones as antimicrobial agents. Design, synthesis, molecular docking and evaluation” (2018).
In brackets after ≈: the same amount, converted by molar mass.

Columns and labels:
Talaromyces funiculosus = test: Antifungal activity against Penicillium funiculosum ATCC 36839 after 72 hrs by serial dilution assay; type: functional; conditions: ATCC 36839, 72 h
In short: (§1)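 Modified microdilution: fungal spores washed off malt agar with sterile 0.85% saline plus 0.1% Tween 80, adjusted to about 1.0×10^5 per 100 µL well. Compounds in 5% DMSO (0.001-1.0 mg/ml) in malt broth; 72 h at 28°C on rotary shaker (160 rpm). MIC is lowest concentration without visible growth under binocular microscope. Bifonazole and ketoconazole controls (1-3500 µg/mL); three independent experiments in duplicate.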

Aspergillus versicolor = test: Antifungal activity against Aspergillus versicolor ATCC 11730 after 72 hrs by serial dilution assay; type: functional; conditions: ATCC 11730, 72 h; in short: as §1
Pseudomonas aeruginosa [1] = test: Antibacterial activity against drug-resistant Pseudomonas aeruginosa after 24 hrs by INT dye based microdilution assay; type: functional
In short: (§2)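 Broth microdilution in tryptic soy broth. Overnight culture adjusted to 1×10^5 CFU/mL, giving 1.0×10^4 CFU per well. Compounds dissolved in 5% DMSO and tested at 0.001-1.0 mg/ml. Plates incubated 24 h at 37°C. INT (0.2 mg/mL) then added, with 30 min at 37°C. Duplicate, repeated three times.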

Escherichia coli [2] = test: Antibacterial activity against Escherichia coli ATCC 35210 after 24 hrs by INT dye based microdilution assay; type: functional; conditions: ATCC 35210, 24 h
In short: (§3)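 Broth microdilution in tryptic soy broth: overnight bacterial culture adjusted to 1×10^5 CFU/mL, 1.0×10^4 CFU per well; compounds dissolved in 5% DMSO, tested at 0.001-1.0 mg/ml; 24 h at 37°C. Streptomycin and ampicillin as positive controls, 5% DMSO as negative control; duplicate, repeated three times.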

Aspergillus niger = test: Antifungal activity against Aspergillus niger ATCC 6275 after 72 hrs by serial dilution assay; type: functional; conditions: ATCC 6275, 72 h; in short: as §1
Penicillium ochrochloron = test: Antifungal activity against Penicillium ochrochloron ATCC 9112 after 72 hrs by serial dilution assay; type: functional; conditions: ATCC 9112, 72 h; in short: as §1
Staphylococcus aureus [3] = test: Antibacterial activity against methicillin-resistant Staphylococcus aureus after 24 hrs by INT dye based microdilution assay; type: functional; in short: as §2
Aspergillus fumigatus = test: Antifungal activity against Aspergillus fumigatus isolate 1022 after 72 hrs by serial dilution assay; type: functional; conditions: isolate 1022, 72 h; in short: as §1
Listeria monocytogenes = test: Antibacterial activity against Listeria monocytogenes NCTC 7973 after 24 hrs by INT dye based microdilution assay; type: functional; conditions: NCTC 7973, 24 h; in short: as §3
Staphylococcus aureus [4] = test: Antibacterial activity against Staphylococcus aureus ATCC 6538 after 24 hrs by INT dye based microdilution assay; type: functional; conditions: ATCC 6538, 24 h; in short: as §3
Bacillus cereus = test: Antibacterial activity against Bacillus cereus after 24 hrs by INT dye based microdilution assay; type: functional; in short: as §3
Penicillium verrucosum = test: Antifungal activity against Penicillium cyclopium var verucosum after 72 hrs by serial dilution assay; type: functional; in short: as §1
Micrococcus flavus = test: Antibacterial activity against Micrococcus flavus ATCC 10240 after 24 hrs by INT dye based microdilution assay; type: functional; conditions: ATCC 10240, 24 h; in short: as §3
Pseudomonas aeruginosa [5] = test: Antibacterial activity against Pseudomonas aeruginosa ATCC 27853 after 24 hrs by INT dye based microdilution assay; type: functional; conditions: ATCC 27853, 24 h; in short: as §3
Escherichia coli [6] = test: Antibacterial activity against drug-resistant Escherichia coli after 24 hrs by INT dye based microdilution assay; type: functional; in short: as §2
Salmonella typhimurium = test: Antibacterial activity against Salmonella typhimurium ATCC 13311 after 24 hrs by INT dye based microdilution assay; type: functional, Salmonella enterica subsp. enterica serovar Typhimurium; conditions: Salmonella enterica, ATCC 13311, 24 h; in short: as §3
Trichoderma viride = test: Antifungal activity against Trichoderma viride IAM 5061 after 72 hrs by serial dilution assay; type: functional; conditions: IAM 5061, 72 h; in short: as §1
Enterobacter cloacae = test: Antibacterial activity against Enterobacter cloacae after 24 hrs by INT dye based microdilution assay; type: functional; in short: as §3
Aspergillus ochraceus = test: Antifungal activity against Aspergillus ochraceus ATCC 12066 after 72 hrs by serial dilution assay; type: functional; conditions: ATCC 12066, 72 h; in short: as §1

| SMILES | MIC (Talaromyces funiculosus) [µM] | MIC (Aspergillus versicolor) [µM] | MIC (Pseudomonas aeruginosa [1]) [µM] | MIC (Escherichia coli [2]) [µM] | MIC (Aspergillus niger) [µM] | MIC (Penicillium ochrochloron) [µM] | MIC (Staphylococcus aureus [3]) [µM] | MIC (Aspergillus fumigatus) [µM] | MIC (Listeria monocytogenes) [µM] | MIC (Staphylococcus aureus [4]) [µM] | MIC (Bacillus cereus) [µM] | MIC (Penicillium verrucosum) [µM] | MIC (Micrococcus flavus) [µM] | MIC (Pseudomonas aeruginosa [5]) [µM] | MIC (Escherichia coli [6]) [µM] | MIC (Salmonella typhimurium) [µM] | MIC (Trichoderma viride) [µM] | MIC (Enterobacter cloacae) [µM] | MIC (Aspergillus ochraceus) [µM] |
| --- | --- | --- | --- | --- | --- | --- | --- | --- | --- | --- | --- | --- | --- | --- | --- | --- | --- | --- | --- |
| O=C1N/C(=N\c2nnc(C34CC5CC(CC(C5)C3)C4)s2)S/C1=C/c1cccc(Cl)c1Cl | 326 (≈ 160 µg/mL) | 163 (≈ 80.1 µg/mL) | 183 (≈ 90 µg/mL) | 0.244 (≈ 0.12 µg/mL) | 163 (≈ 80.1 µg/mL) | 163 (≈ 80.1 µg/mL) | 0.183 (≈ 0.09 µg/mL) | 163 (≈ 80.1 µg/mL) | 244 (≈ 120 µg/mL) | 0.244 (≈ 0.12 µg/mL) | 244 (≈ 120 µg/mL) | 0.163 (≈ 0.0801 µg/mL) | 244 (≈ 120 µg/mL) | 122 (≈ 60 µg/mL) | 0.183 (≈ 0.09 µg/mL) | 122 (≈ 60 µg/mL) | 163 (≈ 80.1 µg/mL) | 244 (≈ 120 µg/mL) | 163 (≈ 80.1 µg/mL) |
| O=C1N/C(=N\c2nnc(C34CC5CC(CC(C5)C3)C4)s2)S/C1=C/c1ccc(F)cc1 | 90.9 (≈ 40 µg/mL) | 90.9 (≈ 40 µg/mL) | 295 (≈ 130 µg/mL) | 0.295 (≈ 0.13 µg/mL) | 182 (≈ 80.2 µg/mL) | 90.9 (≈ 40 µg/mL) | 0.295 (≈ 0.13 µg/mL) | 90.9 (≈ 40 µg/mL) | 295 (≈ 130 µg/mL) | 0.147 (≈ 0.065 µg/mL) | 295 (≈ 130 µg/mL) | 0.182 (≈ 0.0801 µg/mL) | 295 (≈ 130 µg/mL) | 295 (≈ 130 µg/mL) | 0.295 (≈ 0.13 µg/mL) | 295 (≈ 130 µg/mL) | 182 (≈ 80.2 µg/mL) | 148 (≈ 65 µg/mL) | 90.9 (≈ 40 µg/mL) |
| O=C1N/C(=N\c2nnc(C34CC5CC(CC(C5)C3)C4)s2)S/C1=C/c1c(F)cccc1F | 393 (≈ 180 µg/mL) | 393 (≈ 180 µg/mL) | 393 (≈ 180 µg/mL) | 0.0436 (≈ 0.02 µg/mL) | 393 (≈ 180 µg/mL) | 393 (≈ 180 µg/mL) | 0.393 (≈ 0.18 µg/mL) | 393 (≈ 180 µg/mL) | 21.8 (≈ 10 µg/mL) | 0.0436 (≈ 0.02 µg/mL) | 43.6 (≈ 20 µg/mL) | 0.393 (≈ 0.18 µg/mL) | 43.6 (≈ 20 µg/mL) | 43.6 (≈ 20 µg/mL) | 0.393 (≈ 0.18 µg/mL) | 43.6 (≈ 20 µg/mL) | 393 (≈ 180 µg/mL) | 21.8 (≈ 10 µg/mL) | 393 (≈ 180 µg/mL) |
| O=C1N/C(=N\c2nnc(C34CC5CC(CC(C5)C3)C4)s2)S/C1=C/c1ccccc1[N+](=O)[O-] | 482 (≈ 225 µg/mL) | 321 (≈ 150 µg/mL) | 175 (≈ 81.8 µg/mL) | 0.0322 (≈ 0.0151 µg/mL) | 482 (≈ 225 µg/mL) | 321 (≈ 150 µg/mL) | 0.175 (≈ 0.0818 µg/mL) | 321 (≈ 150 µg/mL) | 32.2 (≈ 15.1 µg/mL) | 0.0322 (≈ 0.0151 µg/mL) | 32.2 (≈ 15.1 µg/mL) | 0.321 (≈ 0.15 µg/mL) | 32.2 (≈ 15.1 µg/mL) | 32.2 (≈ 15.1 µg/mL) | 0.175 (≈ 0.0818 µg/mL) | 32.2 (≈ 15.1 µg/mL) | 321 (≈ 150 µg/mL) | 32.2 (≈ 15.1 µg/mL) | 321 (≈ 150 µg/mL) |
| CC1(C)S[C@@H]2[C@H](NC(=O)[C@H](N)c3ccccc3)C(=O)N2[C@H]1C(=O)O [AMPICILLIN] | – | – | 1240 (≈ 433 µg/mL) | 0.372 (≈ 0.13 µg/mL) | – | – | – | – | 372 (≈ 130 µg/mL) | 0.248 (≈ 0.0867 µg/mL) | 248 (≈ 86.7 µg/mL) | – | 248 (≈ 86.7 µg/mL) | 744 (≈ 260 µg/mL) | 1.24 (≈ 0.433 µg/mL) | 248 (≈ 86.7 µg/mL) | – | 248 (≈ 86.7 µg/mL) | – |
| CN[C@@H]1[C@H](O[C@H]2[C@H](O[C@H]3[C@H](O)[C@@H](O)[C@H](N=C(N)N)[C@@H](O)[C@@H]3N=C(N)N)O[C@@H](C)[C@]2(O)C=O)O[C@@H](CO)[C@H](O)[C@H]1O [STREPTOMYCIN] | – | – | 129 (≈ 75 µg/mL) | 0.172 (≈ 0.1 µg/mL) | – | – | 0.258 (≈ 0.15 µg/mL) | – | 258 (≈ 150 µg/mL) | 0.172 (≈ 0.1 µg/mL) | 43 (≈ 25 µg/mL) | – | 86 (≈ 50 µg/mL) | 172 (≈ 100 µg/mL) | 0.258 (≈ 0.15 µg/mL) | 172 (≈ 100 µg/mL) | – | 43 (≈ 25 µg/mL) | – |
